# Experimental data as given in ChEMBL document CHEMBL3232834, “Synthesis of novel building blocks of benzosuberone bearing coumarin moieties and their evaluation as potential anticancer agents” (Eur J Med Chem, 2014).
# System: A549
# Assay: In vitro cytotoxicity against human A549 cells assessed as growth inhibition by MTT assay
# Assay type: functional, cell-based
# Conditions: not given
# Method in brief: (§1)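 Human tumour lines A549 (alveolar adenocarcinoma), HeLa (cervical), MDA-MB-231 and MCF7 (breast adenocarcinoma), plus normal embryonic kidney HEK293, all ATCC-sourced, grown in 96-well plates. Growth inhibition read as cell-mediated reduction of tetrazolium salt (MTT) to formazan, with doxorubicin as standard. IC50 (µM) calculated from absorbance dose-response curves.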
row,Compound,IC50 [µM]
1,O=c1oc2ccccc2c2c1CCCc1ccccc1-2,3.35
2,Cc1cc2c(cc1C)-c1c(c(=O)oc3ccc(Cl)cc13)CCC2,10.8
3,COc1cc2c(cc1OC)-c1c(c(=O)oc3ccccc13)CCC2,> 200

# System: HeLa
# Assay: In vitro cytotoxicity against human HeLa cells assessed as growth inhibition by MTT assay
# Assay type: functional, cell-based
# Conditions: not given
# Method in brief: as §1
row,Compound,IC50 [µM]
1,O=c1oc2ccccc2c2c1CCCc1ccccc1-2,14.1
2,Cc1cc2c(cc1C)-c1c(c(=O)oc3ccc(Cl)cc13)CCC2,12.7
3,COc1cc2c(cc1OC)-c1c(c(=O)oc3ccccc13)CCC2,6.72

# System: MDA-MB-231
# Assay: In vitro cytotoxicity against human MDA-MB-231 cells assessed as growth inhibition by MTT assay
# Assay type: functional, cell-based
# Conditions: not given
# Method in brief: as §1
row,Compound,IC50 [µM]
1,O=c1oc2ccccc2c2c1CCCc1ccccc1-2,16.8
2,Cc1cc2c(cc1C)-c1c(c(=O)oc3ccc(Cl)cc13)CCC2,13.3
3,COc1cc2c(cc1OC)-c1c(c(=O)oc3ccccc13)CCC2,4.87

# System: MCF7
# Assay: In vitro cytotoxicity against human MCF7 cells assessed as growth inhibition by MTT assay
# Assay type: functional, cell-based
# Conditions: not given
# Method in brief: as §1
row,Compound,IC50 [µM]
1,O=c1oc2ccccc2c2c1CCCc1ccccc1-2,9.63
2,Cc1cc2c(cc1C)-c1c(c(=O)oc3ccc(Cl)cc13)CCC2,15.8
3,COc1cc2c(cc1OC)-c1c(c(=O)oc3ccccc13)CCC2,> 200

# System: HEK293
# Assay: In vitro cytotoxicity against HEK293 cells assessed as growth inhibition by MTT assay
# Assay type: cell-based
# Conditions: Homo sapiens
# Method in brief: as §1
row,Compound,IC50 [µM]
1,O=c1oc2ccccc2c2c1CCCc1ccccc1-2,> 200
2,Cc1cc2c(cc1C)-c1c(c(=O)oc3ccc(Cl)cc13)CCC2,> 200
3,COc1cc2c(cc1OC)-c1c(c(=O)oc3ccccc13)CCC2,> 200
4,COc1cccc2c1C(=O)c1c(O)c3c(c(O)c1C2=O)C[C@@](O)(C(=O)CO)C[C@@H]3O[C@H]1C[C@H](N)[C@H](O)[C@H](C)O1 [DOXORUBICIN],> 200
